# Experimental data pooled from the literature.
# Compare with care: the assays were run in different laboratories.
# IAPP: Islet amyloid polypeptide (IAPP, Homo sapiens, UniProt P10997)
# malE: malE (Escherichia coli, UniProt P0AEX9)
# AMY2: Pancreatic alpha-amylase (AMY2, Sus scrofa, UniProt P00690)
SMILES,target,read-out,mode,technique,notes,endpoint,result
COc1ccc(-c2cc(=O)c3c(OC)c(OC)c(OC)c(OC)c3o2)cc1OC,IAPP,binding,,ITC,,Kd,2.79 µM
CCCc1ccc(O)c(OC)c1,"OR8H1 (Homo sapiens, UniProt Q8NGG4)",cAMP,agonist,luciferase,,EC50,> 600 µM
CC(C)(C)OC(=O)N1CCN(Cc2ccn(Cc3ccc(Cl)cc3)c(=O)c2O)CC1,"Lysine-specific demethylase 4D (KDM4D, Homo sapiens, UniProt Q6B0I6)",enzyme activity,inhibitor,,,IC50,3.35 µM
C[C@H]1O[C@H](O[C@H]2[C@H](O)[C@@H](O)[C@@H](O[C@H]3[C@H](O)[C@@H](O)C(O)O[C@@H]3CO)O[C@@H]2CO)[C@H](O)[C@@H](O)[C@@H]1N[C@H]1C=C(CO)[C@@H](O)[C@H](O)[C@H]1O (stereo partly drawn),malE,binding,,ITC,,Kd,0.36 µM
CC(=O)Nc1ccc(Nc2nc(-c3sc(N)nc3C)cs2)cc1,"Lysyl oxidase homolog 2 (LOXL2, Homo sapiens, UniProt Q9Y4K0)",enzyme activity,inhibitor,fluorescence,with preincubation,IC50,0.95 µM
FC(F)(F)c1ccc(/C=N/N=C/c2ccc(C(F)(F)F)cc2)cc1,AMY2,enzyme activity,inhibitor,,,IC50,270 µM
COc1ccc(-c2cc(=O)c3c(OC)c(OC)c(OC)cc3o2)cc1OC,IAPP,binding,,ITC,,Kd,3.06 µM
Clc1ccccc1/C=N/N=C/c1ccccc1Cl,AMY2,enzyme activity,inhibitor,,,IC50,478 µM
OC[C@@H](O)[C@@H](O[C@H]1O[C@H](CO)[C@@H](O[C@H]2O[C@H](CO)[C@@H](O[C@H]3O[C@H](CO)[C@@H](O)[C@H](O)[C@H]3O)[C@H](O)[C@H]2O)[C@H](O)[C@H]1O)[C@H](O)[C@@H](O)CO,malE,binding,,ITC,,Kd,4.44 µM
